Laboratory results published in ChEMBL document CHEMBL1141208, “Synthesis and biological evaluation of methoxylated analogs of the newer generation taxoids IDN5109 and IDN5390” (Bioorg Med Chem Lett, 2005).

Key:
[1] = Resistance index (IC50 of MCF7 resistant cell line/IC50 of MCF7 sensitive cell line); assay type: functional, Homo sapiens
MCF7-DOX = test: Cytotoxic potency in doxorubicin resistant MCF7 cell line after 72 hr exposure by SRB test; assay type: functional, cell-based; conditions: Homo sapiens
Procedure, shortened: (§1)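 Monolayers grown in RPMI-1640 with 5% FCS, 5% NuSerum IV, 20 mM Hepes, 2 mM L-glutamine, 37 °C, 5% CO2. 800–1500 cells/well attached 15–18 h, then given 10 concentrations over a 5-log range (DMSO stock diluted in RPMI/10 mM Hepes) for 72 h. Cells TCA-fixed, sulforhodamine B stained, OD 570 nm. IC50 from Sigmoid-Emax nonlinear regression; means of ≥3 independent experiments ± SE.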

MCF7 = test: Cytotoxic potency in MCF7 human mammary carcinoma cell line after 72 hr exposure by SRB test; assay type: functional, cell-based; conditions: MCF7, 72 h; procedure, shortened: as §1

| SMILES | Ratio IC50 [1] | IC50 (MCF7-DOX) [nM] | IC50 (MCF7) [nM] |
| --- | --- | --- | --- |
| COc1cccc(C(=O)O[C@H]2[C@H]([C@]3(OC(C)=O)CO[C@@H]3CCO)/C(C)=C(/O)C(=O)C3=C(C)[C@@H](OC(=O)[C@H](O)[C@H](CC(C)C)NC(=O)OC(C)(C)C)[C@@H]4OC(=O)O[C@]42C3(C)C)c1 | 240 | 120 | 0.5 |
| CC(=O)O[C@@]1([C@@H]2/C(C)=C(/O)C(=O)C3=C(C)[C@@H](OC(=O)[C@H](O)[C@H](CC(C)C)NC(=O)OC(C)(C)C)C[C@@](O)([C@H]2OC(=O)c2ccccc2)C3(C)C)CO[C@@H]1CCO | 93 | 1040 | 11.2 |
| CC(=O)O[C@H]1C(=O)[C@@]2(C)[C@H]([C@H](OC(=O)c3ccccc3)[C@]3(O)C[C@H](OC(=O)[C@H](O)[C@@H](NC(=O)c4ccccc4)c4ccccc4)C(C)=C1C3(C)C)[C@]1(OC(C)=O)CO[C@@H]1C[C@@H]2O [PACLITAXEL] | 975 | 585 | 0.6 |
| CC(=O)O[C@H]1C(=O)[C@@]2(C)[C@H]([C@H](OC(=O)c3ccccc3)[C@]34OC(=O)O[C@H]3[C@H](OC(=O)[C@H](O)[C@H](CC(C)C)NC(=O)OC(C)(C)C)C(C)=C1C4(C)C)[C@]1(OC(C)=O)CO[C@@H]1C[C@@H]2O [ORTATAXEL] | 20 | 32 | 1.6 |
| COc1cccc(C(=O)O[C@H]2[C@@H]3[C@]4(OC(C)=O)CO[C@@H]4C[C@H](O)[C@@]3(C)C(=O)[C@H](OC(C)=O)C3=C(C)[C@@H](OC(=O)[C@H](O)[C@H](CC(C)C)NC(=O)OC(C)(C)C)[C@@H]4OC(=O)O[C@]42C3(C)C)c1 | 17 | 4 | 0.24 |
